Assay results from ChEMBL document CHEMBL3632581, “Dimers of Melampomagnolide B Exhibit Potent Anticancer Activity against Hematological and Solid Tumor Cells” (J Med Chem, 2015).

How the values were obtained:
[1] = tested on: HL-60(TB); assay: Cytotoxicity against human HL-60(TB) cells after 48 hrs by SRB assay; type: functional; details: HL-60, 48 h
How it was run: (§1)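 NCI-60 five-dose screen at 10−8 to 10−4 M. Cells were plated at 5,000–40,000/well in RPMI 1640 with 5% FBS and 2 mM L-glutamine, then preincubated 24 h, and time-zero plates were TCA-fixed. Compound was added from DMSO stocks and exposed 48 h at 37 °C. Cells were TCA-fixed, SRB-stained, and read at 515 nm. LC50 is the concentration halving the cell population through cell death.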

[2] = tested on: RPMI-8226; assay: Cytotoxicity against human RPMI8226 cells after 48 hrs by SRB assay; type: functional; details: RPMI-8226, 48 h; how it was run: as §1
[3] = tested on: A549; assay: Cytotoxicity against human A549 cells after 48 hrs by SRB assay; type: functional; details: A549, 48 h; how it was run: as §1
[4] = tested on: HOP-62; assay: Cytotoxicity against human HOP62 cells after 48 hrs by SRB assay; type: functional; details: HOP-62, 48 h; how it was run: as §1
[5] = tested on: HOP-92; assay: Cytotoxicity against human HOP92 cells after 48 hrs by SRB assay; type: functional; details: HOP-92, 48 h; how it was run: as §1
[6] = tested on: NCI-H226; assay: Cytotoxicity against human NCI-H226 cells after 48 hrs by SRB assay; type: functional; details: NCI-H226, 48 h; how it was run: as §1
[7] = tested on: NCI-H460; assay: Cytotoxicity against human NCI-H460 cells after 48 hrs by SRB assay; type: functional; details: NCI-H460, 48 h; how it was run: as §1
[8] = tested on: NCI-H522; assay: Cytotoxicity against human NCI-H522 cells after 48 hrs by SRB assay; type: functional; details: NCI-H522, 48 h; how it was run: as §1
[9] = tested on: HCT-116; assay: Cytotoxicity against human HCT116 cells after 48 hrs by SRB assay; type: functional; details: HCT-116, 48 h; how it was run: as §1
[10] = tested on: HT-29; assay: Cytotoxicity against human HT-29 cells after 48 hrs by SRB assay; type: functional; details: HT-29, 48 h; how it was run: as §1
[11] = tested on: SF-539; assay: Cytotoxicity against human SF539 cells after 48 hrs by SRB assay; type: functional; details: SF-539, 48 h; how it was run: as §1
[12] = tested on: U-251; assay: Cytotoxicity against human U251 cells after 48 hrs by SRB assay; type: functional; details: U-251, 48 h
How it was run: (§2)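 NCI-60 screen: cells grown in RPMI 1640 with 5% FBS and 2 mM L-glutamine, plated at 5,000–40,000 cells/well by doubling time, and preincubated 24 h at 37 °C before drug. Drug was diluted from DMSO stock and given at five concentrations, 10−4 to 10−8 M, for 48 h. Cells fixed with cold TCA, SRB stained, OD read at 515 nm against time-zero and vehicle plates. LC50 taken as the concentration that halves cell population through cell death.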

[13] = tested on: MDA-MB-435; assay: Cytotoxicity against human MDA-MB-435 cells after 48 hrs by SRB assay; type: functional; details: MDA-MB-435, 48 h; how it was run: as §1
[14] = tested on: SK-MEL-28; assay: Cytotoxicity against human SK-MEL-28 cells after 48 hrs by SRB assay; type: functional; details: SK-MEL-28, 48 h; how it was run: as §1
[15] = tested on: SK-MEL-5; assay: Cytotoxicity against human SK-MEL-5 cells after 48 hrs by SRB assay; type: functional; details: SK-MEL-5, 48 h; how it was run: as §1
[16] = tested on: OVCAR-3; assay: Cytotoxicity against human OVCAR3 cells after 48 hrs by SRB assay; type: functional; details: OVCAR-3, 48 h; how it was run: as §1
[17] = Cytotoxicity against human NCI-ADR-RES cells after 48 hrs by SRB assay; type: functional; how it was run: as §1
[18] = tested on: CAKI-1; assay: Cytotoxicity against human Caki1 cells after 48 hrs by SRB assay; type: functional; details: CAKI-1, 48 h; how it was run: as §1
[19] = tested on: DU-145; assay: Cytotoxicity against human DU145 cells after 48 hrs by SRB assay; type: functional; details: DU-145, 48 h; how it was run: as §1
[20] = tested on: MCF7; assay: Cytotoxicity against human MCF7 cells after 48 hrs by SRB assay; type: functional; details: MCF7, 48 h
How it was run: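 NCI-60 screen: cells in RPMI 1640 with 5% FBS and 2 mM L-glutamine, preincubated 24 h at 37 °C. Compound was then added for 48 h at five concentrations (10−4 to 10−8 M). Cells were fixed with cold TCA and stained with 0.4% SRB in 1% acetic acid, and OD read at 515 nm. GI50 is the concentration halving net protein increase versus control.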

[21] = tested on: MDA-MB-231; assay: Cytotoxicity against human MDA-MB-231 cells after 48 hrs by SRB assay; type: functional; details: MDA-MB-231, 48 h; how it was run: as §1
[22] = Cytotoxicity against human Hs 578T cells after 48 hrs by SRB assay; type: functional; how it was run: as §1
[23] = tested on: BT-549; assay: Cytotoxicity against human BT549 cells after 48 hrs by SRB assay; type: functional; details: BT-549, 48 h; how it was run: as §1
[24] = tested on: T47D; assay: Cytotoxicity against human T47D cells after 48 hrs by SRB assay; type: functional; how it was run: as §2
[25] = Antileukemic activity against human M9-ENL1 cells after 24 hrs by annexin V/7-AAD staining-based flow cytometric analysis; type: functional, cell-based
How it was run: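 M9-ENL1 cells in alpha-MEM with 5% human plasma, 20% FBS, SCF, IL-3, IL-7 and FLT3. Drug came from a DMSO stock diluted in PBS (≤0.5% DMSO final), for 24 h over 0.5-10 μM. Cells negative for both annexin V and 7-AAD were taken as non-apoptotic and normalized to vehicle. EC50 read from dose-response curves, triplicate.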

[26] = Antileukemic activity against human AML02 cells after 24 hrs by annexin V/7-AAD staining-based flow cytometric analysis; type: functional, cell-based
How it was run: (§3)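 Primary AML specimens from consenting donors, isolated by Ficoll-Paque gradient and sometimes cryopreserved. Cells were held 1 h in serum-free IMDM with 20% BIT 9500, LDL and β-mercaptoethanol before drug (DMSO stock diluted in PBS, ≤0.5% DMSO final). Exposure was 24 h over 0.5-10 μM. Annexin V/7-AAD double-negative cells, normalized to vehicle, gave the EC50. Run in triplicate.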

[27] = Antileukemic activity against human AML03 cells after 24 hrs by annexin V/7-AAD staining-based flow cytometric analysis; type: functional, cell-based; how it was run: as §3
[28] = Antileukemic activity against human AML04 cells after 24 hrs by annexin V/7-AAD staining-based flow cytometric analysis; type: functional, cell-based; how it was run: as §3
[29] = Cytotoxicity against hematopoietic progenitor cells isolated from human umbilical cord blood by annexin V staining-based flow cytometric analysis; type: cell-based
How it was run: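 Cord-blood mononuclear cells from Ficoll-Paque were plated in serum-free medium, with drug from a DMSO stock (≤0.5% DMSO final). Cells were stained for CD34, CD45 and annexin V. The non-apoptotic fraction (annexin V-negative within the CD34+CD45dim compartment) was normalized to vehicle, and EC50 was fitted where possible. Triplicate.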

[30] = read-out: LC50 (the source's name)

For C=C1C(=O)O[C@H]2[C@H]1CC/C(COC(=O)NCCCCNC(=O)OC/C1=C/CC[C@@]3(C)O[C@H]3[C@H]3OC(=O)C(=C)[C@@H]3CC1)=C\CC[C@@]1(C)O[C@@H]21, the GI50 [1] was 0.25 µM, the CC50 [1, 30] was > 100 µM and the GI50 [2] was 0.54 µM. The CC50 [2, 30] was > 100 µM, the GI50 [3] was 8.02 µM and the CC50 [3, 30] was 58.7 µM. For the same molecule, the GI50 [4] was 3.84 µM, the CC50 [4, 30] was 46.1 µM and the GI50 [5] was 0.28 µM. It also gave a CC50 [5, 30] of 46.1 µM, a GI50 [6] of 11.4 µM and a CC50 [6, 30] of 81.6 µM. The GI50 [7] was 4.61 µM, the CC50 [7, 30] was 60.7 µM and the GI50 [8] was 0.16 µM. For the same molecule, the CC50 [8, 30] was 0.84 µM, the GI50 [9] was 1.12 µM and the CC50 [9, 30] was 6.19 µM. For the same molecule, the GI50 [10] was 0.6 µM, the CC50 [10, 30] was > 100 µM and the GI50 [11] was 1.55 µM. The CC50 [11, 30] was 8.84 µM, the GI50 [12] was 2.94 µM and the CC50 [12, 30] was 33.3 µM. It also gave a GI50 [13] of 1.24 µM, a CC50 [13, 30] of 9.42 µM and a GI50 [14] of 0.52 µM. The CC50 [14, 30] was 8.08 µM, the GI50 [15] was 3.33 µM and the CC50 [15, 30] was 41.4 µM. It also gave a GI50 [16] of 0.69 µM, a CC50 [16, 30] of 4.76 µM and a GI50 [17] of 37.7 µM. For the same molecule, the CC50 [17, 30] was > 100 µM, the GI50 [18] was 10.8 µM and the CC50 [18, 30] was 49.1 µM. It also gave a GI50 [19] of 3.21 µM, an LC50 (concentration killing half the cells) [19] of 33.8 µM and a GI50 [20] of 0.38 µM. The GI50 [21] was 1.53 µM, the LC50 [21] was 6.83 µM and the GI50 [22] was 2.54 µM. The CC50 [22, 30] was > 100 µM, the GI50 [23] was 1.6 µM and the LC50 [23] was 8.23 µM. For the same molecule, the GI50 [24] was 1.51 µM, the CC50 [24, 30] was > 100 µM and the EC50 [25] was 1.5 µM. It also gave an EC50 [26] of 2 µM, an EC50 [27] of 7.3 µM and an EC50 [28] of 4.2 µM. For the same molecule, the EC50 [29] was > 10 µM.
